Here are results for eight molecules from ChEMBL document CHEMBL4038301 (J Med Chem, 2017).

The nature of series [1]: Ratio of drug level in Sprague-Dawley rat brain to plasma at 10 mg/kg, po after 1 hr post dose by LC/MS/MS analysis. Type of series: ADME, organism-based.
Series [2] deals with Rattus norvegicus. The series can be described thus: Volume of distribution at steady state in Sprague-Dawley rat at 1 mg/kg, iv up to 24 hrs post dose by LC/MS/MS Analysis. Format: ADME, organism-based. The settings on record: in vivo. Summed up: (§1)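 Male Sprague–Dawley rats (250–350 g, n=2), dual-cannulated (carotid artery and jugular vein). Dosed 1.0 mg/kg IV into the jugular vein in 10% ethanol, 50–70% PEG 400 and 20–40% saline.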

Series [3] is described as follows: Total drug level in Sprague-Dawley rat brain at 10 mg/kg, po after 1 hr post dose by LC/MS/MS analysis. Type of series: ADME, organism-based. As to conditions: read-out: Drug uptake.
Series [4] has as its system Rattus norvegicus. The series can be described thus: MRT in Sprague-Dawley rat at 1 mg/kg, iv up to 24 hrs post dose by LC/MS/MS analysis. Type of series: ADME, organism-based. As to conditions: in vivo.
For series [5], the system named is Plasma. The series can be described thus: Unbound plasma concentration in Sprague-Dawley rat at 10 mg/kg, po after 1 hr post dose by LC/MS/MS analysis. Type of series: ADME, organism-based. As to conditions: in vivo.
Series [6] can be described thus: Total plasma concentration in Sprague-Dawley rat at 10 mg/kg, po after 1 hr post dose by LC/MS/MS analysis. Format: ADME, organism-based.
Series [7] in a line: Ratio of unbound drug level in Sprague-Dawley rat brain to plasma at 10 mg/kg, po after 1 hr post dose by LC/MS/MS analysis. Type of series: ADME, organism-based.
Series [8] has as its system Rattus norvegicus. Kind of series: Terminal half life in Sprague-Dawley rat at 1 mg/kg, iv up to 24 hrs post dose by LC/MS/MS analysis. Format: ADME, organism-based. The settings on record: in vivo. Summed up: as §1
In series [9] the test system is Brain. Kind of series: Unbound drug level in Sprague-Dawley rat brain at 10 mg/kg, po after 1 hr post dose by LC/MS/MS analysis. Type of series: ADME, organism-based. As to conditions: in vivo.
Series [10] has as its system Cynomolgus monkey. Kind of series: AUC in cynomolgus monkey at 5 mg/kg administered via nasogastric gavage up to 24 hrs by LC/MS/MS analysis. Type of series: ADME, organism-based, Macaca fascicularis. Also noted: dose 5 mg/kg, time < 24 hr, route nasogastric. As to conditions: in vivo, po.
Series [11] has as its system Rattus norvegicus. The series can be described thus: Cmax in Sprague-Dawley rat at 10 mg/kg, administered via nasogastric gavage up to 24 hrs by LC/MS/MS analysis. Type of series: ADME, organism-based. Also noted: dose 10 mg/kg, route nasogastric. The settings on record: in vivo, po.
The test system of series [12] is Cynomolgus monkey. The series can be described thus: MRT in cynomolgus monkey at 0.5 mg/kg, iv up to 24 hrs by LC/MS/MS analysis. Type of series: ADME, organism-based, Macaca fascicularis. As to conditions: in vivo.
Series [13] can be described thus: Plasma clearance in cynomolgus monkey at 0.5 mg/kg, iv up to 24 hrs by LC/MS/MS analysis. Type of series: ADME, organism-based, Macaca fascicularis.
Series [14] concerns Rattus norvegicus. The series can be described thus: Tmax in Sprague-Dawley rat at 10 mg/kg administered via nasogastric gavage up to 24 hrs by LC/MS/MS analysis. Type of series: ADME, organism-based. The settings on record: in vivo, po.
Series [15] can be described thus: (§2) Terminal half life in cynomolgus monkey at 0.5 mg/kg, iv up to 24 hrs by LC/MS/MS analysis. Format: ADME, organism-based, Macaca fascicularis. As to conditions: in vivo, read-out: beta t1/2.
Series [16] relates to Rattus norvegicus. Kind of series: Oral bioavailability in Sprague-Dawley rat at 10 mg/kg, administered via nasogastric gavage up to 24 hrs by LC/MS/MS analysis. Format: ADME, organism-based. As to conditions: in vivo.
Series [17] concerns Rattus norvegicus. Kind of series: AUC in Sprague-Dawley rat at 10 mg/kg, administered via nasogastric gavage up to 24 hrs by LC/MS/MS analysis. Format: ADME, organism-based. Also on record: time < 24 hr, dose 10 mg/kg, route nasogastric. The settings on record: in vivo, po.
For series [18], the system named is Cynomolgus monkey. Kind of series: Cmax in cynomolgus monkey at 5 mg/kg administered via nasogastric gavage up to 24 hrs by LC/MS/MS analysis. Format: ADME, organism-based, Macaca fascicularis. Also noted: dose 5 mg/kg, route nasogastric. As to conditions: in vivo, po.
For series [19], the system named is Cynomolgus monkey. Kind of series: Oral bioavailability in cynomolgus monkey at 5 mg/kg administered via nasogastric gavage up to 24 hrs by LC/MS/MS analysis. Type of series: ADME, organism-based, Macaca fascicularis. The settings on record: in vivo.
A short description of series [20]: Half life in human cryopreserved hepatocytes at 5 uM measured by LC/MS/MS analysis. Type of series: ADME, cell-based, Hepatocyte. A digest of the protocol:
(§3)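 Pooled human cryopreserved hepatocytes (19 donors, mixed gender), thawed and resuspended in KHB. Compound 5 µM final, shaken at 37 °C. Aliquots quenched in acetonitrile with carbamazepine at 0, 15, 30, 60 and 120 min. Percent parent remaining measured by LC/MS/MS. Midazolam served as positive control.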

A short description of series [21]: Apparent permeability across apical to basolateral side in human Caco2 cells at 2 uM after 10 mins by LC-MS/MS. Format: ADME, cell-based. As to conditions: caco-2, 10 min.
Series [22] relates to Brain. The series can be described thus: Unbound concentration in Harlan CD1 mouse brain at 3 mg/kg, ip at 15 mins by equilibrium dialysis method. Format: ADME, organism-based. The settings on record: in vivo. Background: In equilibrium dialysis only unbound substance equilibrates across the membrane.
Series [23] in a line: Drug metabolism in cynomolgus monkey hepatic S9 fraction assessed as AO-mediated metabolite formation by LC/MS analysis. Type of series: ADME, Macaca fascicularis, Liver.
Series [24] in a line: Drug level in Harlan CD1 mouse brain at 3 mg/kg, ip at 15 mins. The settings on record: read-out: Drug uptake. Type of series: ADME, organism-based.
Series [25] is described as follows: Intrinsic clearance in human cryopreserved hepatocytes assessed per million cells at 5 uM measured after 15 to 120 mins by LC/MS/MS analysis. Format: ADME, cell-based, Hepatocyte. Summed up: as §3
Series [26] has as its system Cynomolgus monkey. The series is described as §2. Type of series: ADME, organism-based, Macaca fascicularis. As to conditions: in vivo, 24 h.
Series [27] in a line: Apparent permeability across basolateral to apical side in MDCK cells expressing human MDR1 at 2 uM after 30 mins by LC-MS/MS. The settings on record: dog, 0.5 h. Format: ADME, cell-based, Canis lupus familiaris.
Series [28] in a line: Apparent permeability across apical to basolateral side in MDCK cells expressing human MDR1 at 2 uM after 30 mins by LC-MS/MS. The settings on record: dog, 0.5 h. Type of series: ADME, cell-based, Canis lupus familiaris.
Series [29] can be described thus: Plasma clearance in cynomolgus monkey at 0.2 mg/kg, iv up to 24 hrs by LC/MS/MS analysis. Format: ADME, organism-based, Macaca fascicularis.

By Vdss is commonly meant the apparent volume that relates the amount in the body to the concentration in plasma or blood. A word on the MRT: it is a mean duration of stay, worked out from the concentration-time curve. For `Cc1cc(Oc2cnc(C)nc2)cc(C(=O)Nc2ccc(F)cn2)n1`, the BPR in series [1] turned out to be 0.67. This molecule also showed a volume of distribution (Vdss) in series [2] of 1.2 L/kg. Besides, the figures for the concentration at 1 h in series [3] and in series [6] were 3220 nM and 4820 nM, respectively. The molecule also had an MRT in series [4] of 3.18 h. The “Cp(f)” value in [5] was found to be 390 nM. The “K(p,uu,brain)” value in series [7] amounted to 0.36. In series [8], the “beta t1/2” value came out at 3.82 h. In addition, in [9], the “Drug uptake(free)” value is 142 nM.

For the molecule `CCc1cccc(NC(=O)c2cc(Oc3cncnc3)cc(C)n2)n1`, the Vdss in series [2] came to 6.6 L/kg. Besides, the MRT in series [4] came out at 1.33 h. Moreover, the “beta t1/2” value in series [8] came to 6.73 h.

In general, AUC refers to the area under the concentration-time curve, a measure of exposure. What is called Cmax is the maximum level reached in the sampled fluid or tissue. Broadly, the clearance is the rate of elimination divided by the concentration. By Tmax is commonly meant the time at which the peak concentration occurs. Consider `Cc1cc(Oc2cncc(F)c2)cc(C(=O)Nc2ccc(F)cn2)n1`, for which the area under the curve (AUC) in series [10] was 6.43 µM·h; in [17], 38 µM·h. The molecule further registered a Vdss in series [2] of 1.9 L/kg. In addition, the highest concentration (Cmax) in [11] turned out to be 3330 nM; in series [18], 1360 nM. Besides, the MRT in series [12] was determined as 5.05 h; in series [4] it was 3.47 h. In series [13], this molecule registered a clearance of 13.3 mL/min/kg. In addition, in series [14], the time to peak (Tmax) was 1.5 h. The half-life in series [15] was 9.38 h. For the same molecule, the “Cp(f)” value in series [5] turned out to be 38.6 nM. The F is recorded as 71% in series [16] and 35% in [19]. Besides, the “K(p,uu,brain)” value in [7] is recorded as 0.82. The “beta t1/2” value in series [8] was determined as 4.68 h. For the same molecule, the “Drug uptake(free)” value in series [9] is reported as 31.6 nM.

Broadly, the Papp is a coefficient for how fast a substance crosses the barrier. In turn, `Cc1cc(Oc2cncnc2)cc(C(=O)Nc2ccc(F)cn2)n1` yielded a t1/2 in [20] of 5.37 h. For the same molecule, the Papp in [21] is recorded as 6.5 ×10⁻⁶ cm/s; in [27] it was 7.2 ×10⁻⁶ cm/s; in series [28] it was 6.2 ×10⁻⁶ cm/s. In addition, the AUC turned out to be 7.32 µM·h in series [10] and 14.6 µM·h in series [17]. Further, in [2], the distribution volume (Vdss) came out at 1.8 L/kg. The entries for the “Drug uptake(free)” value in series [22] and in series [9] were 115 nM and 201 nM, respectively. The Drug metabolism entry in series [23] is listed as “Metabolite_Detected”. The concentration at […] in series [24] is 1480 nM. Also, the results for the Cmax in series [11] and in series [18] were 4340 nM and 1720 nM, respectively. For the same molecule, the values for the MRT in series [12] and in series [4] were 2.72 h and 1.55 h, respectively. Further, the concentration at 1 h in series [3] stood at 2580 nM; in [6], 3000 nM. The molecule also showed a clearance in series [13] of 15.5 mL/min/kg. This molecule also registered a CLH in series [25] of 1.43 µL/min. For the same molecule, the Tmax in series [14] turned out to be 0.5 h. For the same molecule, the figures for the “beta t1/2” value in [26] and in series [8] were 5.03 h and 6.5 h, respectively. In addition, the “Cp(f)” value in [5] worked out at 318 nM. Also, the F in series [16] was found to be 53%; in series [19], 44%.

In turn, `Cc1csc(NC(=O)c2cc(F)cc(Oc3cncnc3)c2)n1` came in with a F in [16] of under 5%. Moreover, in [29], the clearance was found to be 24 mL/min/kg.

`Cc1cccc(NC(=O)c2cc(Oc3cncc(F)c3)cc(C)n2)n1` showed a Vdss in series [2] of 4.5 L/kg. Further, the MRT in series [4] stood at 2 h. Besides, the “beta t1/2” value in series [8] was determined as 4.47 h.

Turning to `Cc1cc(Oc2cncc(F)c2)cc(C(=O)Nc2cccc(F)n2)n1`, the volume of distribution (Vdss) in [2] worked out at 11 L/kg. This molecule gave an MRT in series [4] of 2.62 h. In addition, the “beta t1/2” value in series [8] was 1.37 h.

Regarding `Cc1cccc(NC(=O)c2cc(Oc3cncnc3)cc(C)n2)n1`, the distribution volume (Vdss) in [2] turned out to be 1.6 L/kg. Moreover, the mean residence time MRT in series [4] turned out to be 0.65 h. Moreover, the “beta t1/2” value in series [8] was 1.75 h.
